Molecules are shown by their SMILES. *1 amine or outer side, *2 acyl side, *3 side chain or, on linkers, in order; H or OH if unused. Where a SMILES comes first, the peptide text is derived from it. Side-chain parts run from the residue outwards. The star is where a group is joined. 3Abz = Nc1cccc(C(=O)O)c1; X4 = CC(=O)c1cccc(N*)c1; X8 = Clc1ccc(N*)c(Cl)c1; Boc = CC(C)(C)OC(=O)*; X1 = Clc1cccc(Cl)c1N*; X7 = Clc1cccc(N*)c1Cl; CO = O=C([*:1])[*:2]; NHPh = c1ccc(N*)cc1

For experiment [1], the target named is T1, Cholecystokinin receptor type A (Cavia porcellus, UniProt Q63931).
T1 sequence (Q63931 whole entry): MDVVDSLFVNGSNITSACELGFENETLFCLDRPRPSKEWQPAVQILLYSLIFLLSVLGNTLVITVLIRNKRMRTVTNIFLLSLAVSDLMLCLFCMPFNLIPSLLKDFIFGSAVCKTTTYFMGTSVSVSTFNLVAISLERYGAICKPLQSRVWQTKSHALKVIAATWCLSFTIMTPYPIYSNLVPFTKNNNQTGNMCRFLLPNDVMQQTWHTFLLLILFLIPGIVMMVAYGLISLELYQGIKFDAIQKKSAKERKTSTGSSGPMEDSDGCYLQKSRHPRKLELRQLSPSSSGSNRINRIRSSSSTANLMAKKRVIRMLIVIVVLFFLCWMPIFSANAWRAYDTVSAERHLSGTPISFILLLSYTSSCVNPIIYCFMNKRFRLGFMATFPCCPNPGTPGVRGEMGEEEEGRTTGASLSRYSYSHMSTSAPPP
The experiment in a line: Binding affinity towards cholecystokinin type A receptor in guinea pig pancreas by using [125I]BH-CCK-8 as radioligand. It is filed as tissue-based. A digest of the protocol: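 Radioligand displacement of [125I]Bolton-Hunter CCK-8, guinea pig pancreas (CCK-A) or cortex (CCK-B) membranes. […] Each determination was run in duplicate with <5% sample variability. Means ±SE are given where there were three or more determinations.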

The species entered for experiment [2] is Cavia porcellus. The experiment in a line: Effective concentration for hydrolysis of phosphoinositide in guinea pig pancreatic Acini. It is filed as functional. A digest of the protocol: (§1)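 Guinea pig pancreatic acini, phosphoinositide hydrolysis. […] Efficacy is expressed as % of the maximal response elicited by CCK-8. Each determination was run in duplicate with <5% sample variability. Means ±SE are given for three or more determinations.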

Experiment [3] in a line: Selectivity ratio of IC50 measured in guinea pig cortex to that of IC50 for guinea pig pancreas. The following applies: Cavia porcellus.
Experiment [4] addresses Gastrin/cholecystokinin type B receptor (Cavia porcellus). Briefly: Binding affinity towards cholecystokinin type B receptor in guinea pig cortex by using [125I]BH-CCK-8 as radioligand.
Experiment [5] is filed under the species Cavia porcellus. The experiment in a line: Percentage response in phosphoinositide hydrolysis relative to maximal response elicited by CCK-8 in guinea pig pancreatic acini. It is filed as functional. A digest of the protocol:
as §1

The species entered for experiment [6] is Cavia porcellus. Briefly: The compound was tested for effective concentration for amylase release in guinea pig pancreatic Acini. The experiment is classed as functional. A digest of the protocol: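 Amylase release from guinea pig pancreatic acini. […] Each determination was run in duplicate with <5% sample variability. Means ±SE are given where there were three or more determinations.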

The target of experiment [7] is T1, Cholecystokinin receptor type A. The experiment in a line: Binding affinity for Cholecystokinin type A receptor in guinea pig pancreas by using [125I]BH-CCK-8 as radioligand.

Take `Cc1ccccc1/N=C(/S)NCCCC[C@H](NC(=O)[C@H](Cc1c[nH]c2ccccc12)NC(=O)OC(C)(C)C)C(=O)N[C@@H](CC(=O)O)C(=O)N[C@@H](Cc1ccccc1)C(N)=O`: the IC50 in experiment [1] amounted to 220 nM.

In turn, `CC(C)(C)OC(=O)N[C@@H](Cc1c[nH]c2ccccc12)C(=O)N[C@@H](CCCCNC(=O)Nc1ccccc1)C(=O)N[C@@H](CC(=O)O)C(=O)N[C@@H](Cc1ccccc1)C(N)=O` (Boc-WK([CO-NHPh])DF-NH2) showed an EC50 in the experiment listed under Cavia porcellus [2] of 53 nM. In experiment [3], the Selectivity stood at 42. Moreover, the IC50 in experiment [4] is 1100 nM. This compound also yielded a Max response in the experiment filed under Cavia porcellus [5] of 96%.

`CC(=O)c1cccc(NC(=O)NCCCC[C@H](NC(=O)[C@H](Cc2c[nH]c3ccccc23)NC(=O)OC(C)(C)C)C(=O)N[C@@H](CC(=O)O)C(=O)N[C@@H](Cc2ccccc2)C(N)=O)c1` (Boc-WK([CO-X4])DF-NH2) displayed an EC50 in the experiment listed under Cavia porcellus [6] of 5.2 nM. Also, in the experiment filed under Cavia porcellus [5], the Max response was determined as 95%. This compound displayed an IC50 in experiment [1] of 19 nM.

Take `CC(C)(C)OC(=O)N[C@@H](Cc1c[nH]c2ccccc12)C(=O)N[C@@H](CCCCNC(=O)Nc1c(Cl)cccc1Cl)C(=O)N[C@@H](CC(=O)O)C(=O)N[C@@H](Cc1ccccc1)C(N)=O` (Boc-WK([CO-X1])DF-NH2): the results for the EC50 in the experiment filed under Cavia porcellus [2] and in the experiment listed under Cavia porcellus [6] were 310 nM and 44 nM, respectively. Moreover, the Selectivity in experiment [3] was 44. Also, the IC50 in experiment [7] stood at 160 nM. For the same compound, the Max response in the experiment filed under Cavia porcellus [5] is 66%.

As to `CC(C)(C)OC(=O)N[C@@H](Cc1c[nH]c2ccccc12)C(=O)N[C@@H](CCCCNC(=O)Nc1ccc(Cl)cc1Cl)C(=O)N[C@@H](CC(=O)O)C(=O)N[C@@H](Cc1ccccc1)C(N)=O` (Boc-WK([CO-X8])DF-NH2), the IC50 in experiment [1] worked out at 8.5 nM.

Turning to `CC(C)(C)OC(=O)N[C@@H](Cc1c[nH]c2ccccc12)C(=O)N[C@@H](CCCCNC(=O)Nc1cccc(Cl)c1Cl)C(=O)N[C@@H](CC(=O)O)C(=O)N[C@@H](Cc1ccccc1)C(N)=O` (Boc-WK([CO-X7])DF-NH2), the Selectivity in experiment [3] was 670. The same compound yielded an IC50 in experiment [1] of 4.5 nM.

Regarding `COC(=O)c1cccc(NC(=O)NCCCC[C@H](NC(=O)[C@H](Cc2c[nH]c3ccccc23)NC(=O)OC(C)(C)C)C(=O)N[C@@H](CC(=O)O)C(=O)N[C@@H](Cc2ccccc2)C(N)=O)c1` (Boc-WK([CO-3Abz-OMe])DF-NH2), in the experiment filed under Cavia porcellus [6], the midpoint of the response, the EC50, lay at 2.7 nM. Besides, the Selectivity in experiment [3] was determined as 54. The same compound had a Max response in the experiment filed under Cavia porcellus [5] of 88%. In experiment [1], this compound registered an IC50 of 26 nM.

A word on the IC50: it is the concentration that inhibits the measured activity by half. A low value points to inhibition by little substance. A word on the EC50: it is the concentration giving half of the maximal effect. Higher therefore signals a need for much substance.

The values above are taken from ChEMBL document CHEMBL1125209, “Boc-CCK-4 derivatives containing side-chain ureas as potent and selective CCK-a receptor agonists” (J Med Chem, 1991).
